The subject of data set [1] is Plasma. The data set can be described thus: AUC (0 to 24 hrs) in plasma of urinary tract infection C3H/HeN mouse model assessed as Sodium3'-Chloro-4'-(alpha-D-mannopyranosyloxy)-biphenyl-4-carboxylate level at 50 mg/kg, po administered as single dose measured after 6 hrs by LC-MS analysis. Set-up: time < 24 hr, dose 50 mg/kg, route oral. It is filed as ADME, organism-based. Conditions: in vivo. In short, it runs like this:
(§1)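 Female C3H/HeN mice (19-25 g) given a single 50 mg/kg oral dose by gavage. Compound dissolved in DMSO, then diluted in 1% Tween-80/PBS to a suspension. Blood and urine (10 μL) sampled at 6 min, 30 min, 1, 2, 4, 6, 8 and 24 h. Proteins precipitated with methanol, then LC-MS; for the prodrug, both ester and carboxylate metabolite measured; n=6.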

Data set [2] has as its target Type 1 fimbrin D-mannose specific adhesin (Escherichia coli K-12, UniProt P08191). The data set can be described thus: Competitive inhibition of His-tagged FimH carbohydrate recognizing domain expressed in Escherichia coli HM125 using ABTS-substrate after 3 hrs by […] assay. Put shortly: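 FimH-CRD-Th-6His from E. coli HM125 coated at 10 μg/mL overnight at 4 °C and blocked with 3% BSA. 4-fold compound dilutions in HEPES buffer pH 7.4 (5% DMSO) plus streptavidin-peroxidase TM-PAA polymer, 3 h at 25 °C. ABTS developed 4 min and read at 415 nm. Duplicates; heptyl mannoside reference on each plate.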

The target of data set [3] is Type 1 fimbrin D-mannose specific adhesin (Escherichia coli K-12) (UniProt P08191). The data set can be described thus: Ratio IC50 for compound to IC50 for n-heptyl R-D-mannopyranoside for His-tagged FimH expressed in Escherichia coli HM125. Put shortly:
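FimH-CRD-Th-6His (10 μg/mL) coated overnight at 4 °C in 20 mM HEPES, 150 mM NaCl, 1 mM CaCl2, pH 7.4, then blocked with 3% BSA. 4-fold compound dilutions in 5% DMSO competed with streptavidin-peroxidase TM-PAA polymer for 3 h at 25 °C. ABTS read at 415 nm, duplicates. IC50 divided by the IC50 of the heptyl mannoside reference run on the same plate.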

Data set [4] in a line: Lipophilicity, log D at pH 7.4 by miniatured shake flask method. The format is physicochemical. Conditions: buffer. Put shortly: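 Octanol-saturated 0.1 M phosphate pH 7.4 containing analyte at 1 μM, overlaid with octanol at two volume ratios, three wells each. Shaken 2 h at 25 °C, then centrifuged; aqueous phase measured by LC-MS. log D computed from depletion. Accepted when the ratio means agree within 0.1.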

The nature of data set [5]: Permeability of the compound assessed as membrane retention by PAMPA method. The format is ADME. In short, it runs like this: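 PAMPA with GIT-0 lipid, donor analyte 50 μM at pH 5.0, 6.2 and 7.4 in quadruplicate, 16 h undisturbed incubation. Donor and acceptor quantified by UV and LC-MS.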
The nature of data set [6]: Apparent permeability across human Caco2 cells after 120 mins by HPLC analysis. It is filed as ADME, cell-based. Conditions: Caco-2. Put shortly:
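Caco-2 cells at passage 60-65 seeded on Transwells and used on days 19-21 in DMEM without pyruvate/phenol red. Only monolayers with TEER >300 Ωcm2 before and after were kept. Apical dosing from 10 mM stock, shaken at 250 rpm. Basolateral samples at 5-120 min by HPLC; Papp = (dQ/dt)/(A·c0). Triplicates.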
In general terms: Caco-2 monolayers are a common model of the intestinal barrier.

A short description of data set [7]: Thermodynamic solubility of the compound at pH 6.5 after 24 hrs by LC-MS analysis. It is filed as physicochemical. Conditions: buffer, read-out: Therm_solubility. Put shortly: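 1 mg solid in 250 μL 50 mM phosphate pH 6.5, sonicated 15 min, shaken 2 h at 25 °C, left 24 h. pH measured, then filtered and diluted; concentration determined by LC-MS.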
Data set [8] can be described thus: Stability of the compound in simulated gastrointestinal fluid assessed as compound remaining after 2 hrs by LC-MS analysis. The format is physicochemical. Conditions: read-out: Stability.
Data set [9] in a line: Stability of the compound in simulated intestinal fluid assessed as compound remaining after 2 hrs by LC-MS analysis. The format is physicochemical. Conditions: read-out: Stability. Put shortly:
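Simulated intestinal fluid (phosphate, NaOH, pancreatin, pH 6) at 37 °C, compound at 10 μM, 500 rpm. Samples at 0-120 min MeCN-quenched; LC-MS as % remaining versus initial.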

Data set [10] has as its system Liver. Description: Metabolic stability of the compound in mouse liver microsomes assessed as degradation by carboxylesterase at 2 uM by LC-MS analysis. The format is ADME, Microsome. Put shortly:
(§2)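 Pooled male mouse liver microsomes (0.25 mg/mL) with 2 μM compound in 0.1 M TRIS pH 7.4 and 2 mM MgCl2 at 37 °C. Samples at 0, 1, 3, 6 and 15 min quenched in cold MeCN; LC-MS as % remaining. The inhibitor arm used microsomes pre-incubated 5 min with 1 mM BNPP.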
A general note: Liver microsomes are a subcellular fraction often used to study metabolism.

For data set [11], the system named is Liver. Description: Metabolic stability of the compound in mouse liver microsomes assessed as degradation by carboxylesterase at 2 uM by LC-MS analysis in presence of CES inhibitor BNPP. The format is ADME, Microsome. In short, it runs like this: as §2
Data set [12] is described as follows: Plasma protein binding in human by miniatured equilibrium dialysis method. It is filed as ADME, cell-free. Conditions: read-out: PPB (converted). Put shortly: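 Human plasma adjusted to pH 7.5 with analyte at 10 μM, dialysed against 0.1 M phosphate pH 7.5 (MWCO 12-14 K) for 5 h at 37 °C in triplicate. Compartments MeCN-precipitated and measured by LC-MS; fb = 1 − cbuffer/cplasma.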

A short description of data set [13]: AUC (0 to 24 hrs) in plasma of urinary tract infection C3H/HeN mouse model at 50 mg/kg, po administered as single dose measured after 6 hrs by LC-MS analysis. It is filed as ADME, organism-based. Set-up: time < 24 hr, dose 50 mg/kg, route oral. Put shortly:
as §1

Data set [14] can be described thus: AUC (0 to 24 hrs) in urine of urinary tract infection C3H/HeN mouse model at 50 mg/kg, po administered as single dose measured after 6 hrs by LC-MS analysis. The format is ADME, organism-based. Set-up: time < 24 hr, dose 50 mg/kg, route oral. In short, it runs like this:
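Female C3H/HeN mice (19-25 g) gavaged once at 50 mg/kg. Compound dissolved in DMSO and diluted in 1% Tween-80/PBS as a suspension, or given in 200 μL PBS. Blood and urine sampled at 6 min to 24 h, methanol-precipitated, and analysed by LC-MS. For the prodrug, both parent and carboxylate metabolite were measured.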

Data set [15] can be described thus: AUC (0 to 24 hrs) in urine of urinary tract infection C3H/HeN mouse model assessed as Sodium3'-Chloro-4'-(alpha-D-mannopyranosyloxy)-biphenyl-4-carboxylate level at 50 mg/kg, po administered as single dose measured after 6 hrs by LC-MS analysis. The format is ADME, organism-based. Set-up: time < 24 hr, dose 50 mg/kg, route oral. Conditions: in vivo. In short, it runs like this:
as §1

In brackets after ≈: the same amount, converted by molar mass.

Type 1 fimbrin D-mannose specific adhesin (Escherichia coli K-12), sequence (P08191 whole entry): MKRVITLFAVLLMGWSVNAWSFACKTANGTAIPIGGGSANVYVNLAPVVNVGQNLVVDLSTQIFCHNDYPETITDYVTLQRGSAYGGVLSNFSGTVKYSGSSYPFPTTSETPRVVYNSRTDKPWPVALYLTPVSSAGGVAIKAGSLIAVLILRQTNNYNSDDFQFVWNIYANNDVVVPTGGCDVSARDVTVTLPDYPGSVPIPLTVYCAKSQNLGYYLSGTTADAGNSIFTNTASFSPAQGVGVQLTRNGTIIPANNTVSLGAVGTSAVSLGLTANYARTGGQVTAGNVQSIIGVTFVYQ
Type 1 fimbrin D-mannose specific adhesin, sequence (P08191 whole entry, the tested form may be a part): as the sequence (P08191 whole entry) above

Take `COC(=O)c1ccc(-c2ccc(O[C@H]3O[C@H](CO)[C@@H](O)[C@H](O)[C@@H]3O)c(Cl)c2)cc1`: the AUC in [1] came to 2100 ng·h/mL; in [15], 21690 ng·h/mL. Moreover, the IC50 in [2] was 4.8 nM. In addition, in [3], the Ratio IC50 turned out to be 0.06. Moreover, in [4], the logD stood at 2.32. In data set [5], the permeability came to 41%. Besides, in data set [6], the apparent permeability coefficient (Papp) at 2 h stood at 2.05 ×10⁻⁶ cm/s. In addition, in data set [7], the solubility thermodynamic at 24 h turned out to be 11.9 µg/mL (≈ 28 µM). The remaining at 2 h in data set [8] and in [9] was 80% in each case. The Stability entry in data set [10] was “Unstable”; in [11] it was “Stable”. The fraction unbound in data set [12] is 0.06. In addition, the exposure AUC(0-t) at 24 h in [13] was 1020 ng·h/mL; in data set [14] it was 1890 ng·h/mL.

Usually AUC stands for concentration integrated over time. In general, IC50 refers to the concentration that gives 50% inhibition. A lower IC50 goes with greater potency. Broadly, the logD is lipophilicity at a set pH, counting ionised and neutral species. What is called Papp is the rate of passage across a membrane or cell layer, normalised by area and donor concentration. As usually defined, the AUC(0-t) is the area under the concentration-time curve up to a stated or last time point.

These data come from ChEMBL document CHEMBL1799951, “FimH antagonists for the oral treatment of urinary tract infections: from design and synthesis to in vitro and in vivo evaluation” (J Med Chem, 2010).
